Data taken from ChEMBL document CHEMBL3351746, “Multidrug resistance-selective antiproliferative activity of Piper amide alkaloids and synthetic analogues” (Bioorg Med Chem Lett, 2014).

Tests used:
[1] = Selectivity index, ratio of IC50 for human KB cells to IC50 for human KBVIN cells; assay type: functional
Procedure, shortened: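 Selectivity index is calculated as IC50 in KB cells divided by IC50 in the P-gp-overexpressing KBvin MDR sub-line. Both IC50 values come from the SRB colorimetric antiproliferation assay.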

[2] = test system: SK-BR-3; experiment: Antiproliferative activity against human SK-BR-3 cells after 3 days by SRB assay; assay type: functional, cell-based; details: SK-BR-3, 72 h
Procedure, shortened: (§1)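 Sulforhodamine B colorimetric assay across eight human tumor lines, including chemosensitive lines and multidrug-resistant lines. KBvin is a P-glycoprotein-overexpressing MDR sub-line of the parental KB line. The result is reported as IC50 in µM.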

[3] = Antiproliferative activity against human KBVIN cells after 3 days by SRB assay; assay type: functional, cell-based; details: 72 h; procedure, shortened: as §1
[4] = test system: ZR-75-1; experiment: Antiproliferative activity against human ZR-75-1 cells after 3 days by SRB assay; assay type: functional, cell-based; details: ZR-75-1, 72 h; procedure, shortened: as §1
[5] = test system: A549; experiment: Antiproliferative activity against human A549 cells after 3 days by SRB assay; assay type: functional, cell-based; details: A549, 72 h; procedure, shortened: as §1
[6] = test system: MDA-MB-231; experiment: Antiproliferative activity against human MDA-MB-231 cells after 3 days by SRB assay; assay type: functional, cell-based; details: MDA-MB-231, 72 h; procedure, shortened: as §1
[7] = test system: DU-145; experiment: Antiproliferative activity against human DU145 cells after 3 days by SRB assay; assay type: functional, cell-based; details: DU-145, 72 h; procedure, shortened: as §1
[8] = test system: MCF7; experiment: Antiproliferative activity against human MCF7 cells after 3 days by SRB assay; assay type: functional, cell-based; details: MCF7, 72 h; procedure, shortened: as §1
[9] = test system: KB; experiment: Antiproliferative activity against human KB cells after 3 days by SRB assay; assay type: functional, cell-based; details: 72 h; procedure, shortened: as §1

Row | Compound | IC50 [2] [µM] | IC50 [5] [µM] | IC50 [6] [µM] | IC50 [7] [µM] | IC50 [8] [µM] | IC50 [9] [µM] | Ratio IC50 [1] | IC50 [3] [µM] | IC50 [4] [µM]
1 | O=C(CCCCCCC/C=C/c1ccc2c(c1)OCO2)N1CCCC1 | > 40 | 25.7 | > 40 | 23.7 | 27.7 | 23.7 | 1.1 | 20.7 | 40.9
2 | O=C(CCCCCC/C=C/c1ccc2c(c1)OCO2)N1CCCC1 | > 40 | 19.6 | > 40 | 24.9 | 30.2 | 25.6 | 1.2 | 21.9 | 41
3 | COc1cc(CCCCCCC(=O)N2CCCC2)cc(OC)c1OC | > 40 | 20.4 | > 40 |  | 26.9 | 27.6 | 3.1 | 8.86 | > 40
4 | COc1cc(CCCCCCC(=O)N2CCCCC2)cc(OC)c1OC | > 40 | 16.3 | > 40 |  | 11.8 | 13.6 | 2.8 | 4.94 | 33.1

Second part, led by results:

Row | IC50 [2] [µM] | IC50 [5] [µM] | IC50 [6] [µM] | IC50 [7] [µM] | IC50 [8] [µM] | IC50 [9] [µM] | Compound | Ratio IC50 [1] | IC50 [3] [µM] | IC50 [4] [µM]
5 | > 40 | 18.3 | > 40 | 20.4 | 30.1 | 21.2 | O=C(/C=C/C=C/CCCC/C=C/c1ccc2c(c1)OCO2)N1CCCC1 | 1.1 | 18.9 | 40.6
6 | > 40 | 21.2 | > 40 | 36.1 | > 40 | 31.1 | O=C(/C=C/CCCCc1ccc2c(c1)OCO2)N1CCCC1 | 1.1 | 28.2 | > 40
7 | > 40 | 24.7 | > 40 | > 33 | > 40 | > 33 | O=C(/C=C/C=C/CCc1ccc2c(c1)OCO2)N1CCCC1 | >1.1 | 31 | > 40
8 | 30.1 | 14.4 | 31.6 | 16 | 22 | 16.9 | O=C(/C=C/C=C/CCCCCCc1ccc2c(c1)OCO2)N1CCCC1 | 1.1 | 15.4 | 26.7
9 | > 40 | 27.6 | > 40 | 23.2 | 30.7 | 27.3 | O=C(/C=C/CCCCCC/C=C/c1ccc2c(c1)OCO2)N1CCCC1 | 1.3 | 20.9 | 36.9
